ERAP1 HTS inh – inhibitors of human ERAP1 aminopeptidase; Q9NZ08; inhibition, % at 10.7 µM; recombinant ERAP1, Leu-AMC fluorescence, 60 min; AID 652197; 0.15% of 340,000 active;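 active = mean replicate inhibition of at least 30%, or all replicates individually reaching that 30% level; inactive = mean below 30% and not every replicate reaching it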;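 note: 0% = neutral control wells and 100% = L-leucinethiol positive control wells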
FGF22 binding – binders of recombinant human FGF22 by thermal shift; activity (Tm shift, normalised), % at 9.99 µM; AID 651658; 1.5% of 340,000 active; Q9HCT0; SYPRO orange fluorescence; percent of sucrose octasulfate shift, DMSO zero;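 active = mean Tm shift, scaled 0 neutral to 100 positive control, at about 1.3% or above, every replicate too, limit read from the data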
Target sequence (Q9HCT0 whole entry, looked up): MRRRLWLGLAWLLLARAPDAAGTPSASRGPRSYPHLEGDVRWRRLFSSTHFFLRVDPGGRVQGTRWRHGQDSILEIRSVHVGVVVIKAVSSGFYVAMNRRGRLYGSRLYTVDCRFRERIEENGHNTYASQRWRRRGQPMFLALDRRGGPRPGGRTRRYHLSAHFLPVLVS
rRNA inh HTS – inhibitors of bacterial rRNA selective over humanized ribosomes; 1.6% of 350,000 active; E. coli WT GFP vs humanized-ribosome RFP mutants, fluorescence, 24 h; active compounds read low; DMSO median 0, no signal -100; GFP signal change (wild-type ribosome), % (no concentration beside the values); AID 720706;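 active = significant combined selectivity score with lowered wild-type GFP, culture density cut under 30%, mutant RFP and density less affected; inactive = any of these conditions unmet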
Cneo AK release – Cryptococcus neoformans lysis via adenylate kinase release; C. neoformans lysis, adenylate kinase release luminescence, 4 h; normalised: neutral wells 0, clomiphene wells 100; lysis activity, % at 15 µM; 0.2% of 360,000 active; AID 651654;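 active = mean lysis activity across replicates of at least 80%, whatever share of replicates individually reach that level; inactive = mean lysis activity below 80%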
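Material: C. neoformans cells; Schedule: 4 h static compound exposure, 37 °C, read 1 h post-reagent; Measured by: adenylate kinase release luminescence; Read-out: signal increase indicating cell lysis; Controls: Clomiphene as positive lysis control.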
HIV Env fusion – inhibitors of HIV Env-mediated cell fusion; HeLa-JRFL Env/CEM21 cell fusion, luciferase; AID 651610; inhibition, % at 12.3 µM; 1.1% of 360,000 active;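 active = mean replicate inhibition score of at least 50 and every replicate individually at or above 50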;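 note: 0% = plate neutral controls and 100% = maraviroc near 300 nM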
PGC1a acetyl inh – PGC1a acetylation modulation, inhibitor mode. U2OS PGC1a acetylation, AlphaScreen anti-acetyl-lysine; with virally co-expressed GCN5 acetyltransferase. inhibition, % at 15.6 µM. 0.17% of 350,000 active. AID 651687;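 active = every replicate shows inhibition of at least 40%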;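 note: 0% = neutral control wells and 100% = positive control wells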
* = called active by the depositor; nt = no result shown; [ ] = another dose, or the depositor's remark. The list is not random: actives were taken first. Their share in the collection is about 3.5%.

SMILES	ERAP1 HTS inh	FGF22 binding	rRNA inh HTS	Cneo AK release	HIV Env fusion	PGC1a acetyl inh
CC(CC(=O)N1CCN(c2ccc(C(F)(F)F)cn2)CC1)n1ccnc1 (stereo not given)	1	43*	9	nt	13	nt
O=S(=O)(NCCc1ccncc1)c1ccc(Br)cc1	nt	nt	nt	0	22	nt
COc1ccccc1/C=C/C(C)=O	nt	nt	nt	nt	-57	nt
O=C(NCc1cccc(Cl)c1)c1ccc(-n2ccnc2)c2ccoc12	-3	0	-14	7	nt	-52
Cc1oc(-c2ccccc2F)nc1CS(=O)CC(=O)NCc1ccccn1 (stereo not given)	-3	44*	5	-14	-13	-29
Nc1ccc(C2(c3ccc(N)cc3)c3ccccc3C(=O)c3ccccc32)cc1	nt	0	-32*	nt	-10	nt
CCCCc1nc2sc3c(=O)n(N)cnc3c2c2c1CCC2	-6	43*	11	1	3	nt
O=C(NCCc1ccc(O)c(Br)c1)c1ccc(Br)o1	-4	1.7*	-15	nt	-42	nt
FC(F)(F)c1ccc(N2CCN(c3cc(-c4ccccc4)nc4ncnn34)CC2)nc1	nt	nt	nt	0	77*	6
CCN(CC)CCCNC(=O)c1ccc(CS(=O)(=O)c2ccccc2OC)o1	-2	0	12	0	-6	2
CC(C)N(Cc1ccccc1)C(=S)Nc1ccc(F)cc1	2	43*	0	nt	16	nt
Cn1c2ccccc2c(=O)c2c(=O)n(Cc3ccco3)c(-c3ccc(F)cc3)nc21	2	0	-38*	-1	-10	-7
CC(=O)n1cc(/C=N/NC(=O)c2cccc(O)c2)c2ccccc21	2	0	-23*	-3	-24	1
CC(Sc1nc2ccccc2c(=O)n1C)C(=O)N(C)C1CCCCC1 (stereo not given)	0	0	0	9	62*	4
CCS(=O)(=O)N[C@H]1CC[C@@H](CC(=O)NCc2ccc(Cl)cc2)O[C@@H]1CO	-1	0	nt	1	70*[16.7 µM]	-14
Cc1ccc(OCC(=O)N2N=C(c3ccc(Cl)cc3)CC2c2ccco2)c([N+](=O)[O-])n1 (stereo not given)	-3	0	-2	nt	13	7
O=C(Nc1ccc(F)cc1)N1CC(=O)N2[C@H](C1)[C@H](c1ccc(-c3ccc(F)cc3)cc1)[C@@H]2CO	-3	nt	-46	nt	nt	4
Oc1ccc(Br)cc1CNc1ccccn1	-6	0	-16*	nt	2	-6
CO[C@@H]1CN(C)C(=O)c2cc(NC(=O)C3CCC3)ccc2OC[C@@H](C)N(CC2CCCCC2)C[C@@H]1C	0	0	-1	0	nt	4
N#C[C@@H]1[C@H](c2ccc(-c3ccccc3F)cc2)[C@@H](CO)N1C(=O)c1ccccn1	1	0	-7	-2	57*[16.7 µM]	-1
Cc1ccccc1CSCCNS(C)(=O)=O	nt	nt	nt	0	8	4
CCCC(NC(=O)c1c(C)noc1C)C12CC3CC(CC(C3)C1)C2 (stereo not given)	-2	0	6	-1	60*	-8
CCN(CC)S(=O)(=O)c1cccc(S(=O)(=O)c2cccc(S(=O)(=O)N(CC)CC)c2)c1	nt	nt	nt	-1	79*	0
COc1ccc(C2=Nc3ccccc3N(C(=O)Cc3cc(OC)cc(OC)c3)C2C(=O)NC(C)C)cc1 (stereo not given)	1	0	2	nt	-18	nt
O=C(NC1CCN(Cc2ccccc2)CC1)c1ccc2c(c1)[nH]c(=O)n2Cc1ccc(F)cc1	6	0	-32*	nt	42	14
SMILES	ERAP1 HTS inh	FGF22 binding	rRNA inh HTS	Cneo AK release	HIV Env fusion	PGC1a acetyl inh
COc1ccc(S(=O)(=O)Nc2ccc3c(c2)C(=O)N([C@@H](C)CO)C[C@H](C)[C@@H](CN(C)S(=O)(=O)c2ccc(F)cc2)OCCCC[C@@H](C)O3)cc1	1	-1	0	-3	-29[16.7 µM]	-5
CCCn1cc(C(=O)Nc2ccc(Oc3cccnc3)cc2)c2ccccc21	-2	0	-11	nt	4	nt
CCN(CC)c1ncnc2scc(C3COc4ccccc4O3)c12 (stereo not given)	nt	nt	nt	-2	28	9
CCn1cc(C2N3CC4(C)CN2CC(C)(C3)C4=O)c2ccccc21 (stereo not given)	2	0	6	1	1	-21
CC(C)NC(=O)N[C@@H]1CC[C@@H](CCNC(=O)C2CCOCC2)O[C@@H]1CO	4	0	1	0	-21[16.7 µM]	-3
COc1ccccc1-c1nnc(Sc2nc([N+](=O)[O-])nn2C)o1	nt	nt	nt	nt	126*	-37
CCCNC(=O)Nc1ccc2c(c1)OC[C@H](C)N(Cc1cncnc1)C[C@@H](C)[C@H](OC)CN(C)C2=O	-2	0	1	-3	nt	-1
CC(C)Oc1cccc(C(=O)NC2=NCCS2)c1	-1	0	8	-1	-30	11
C[C@@H]1CCCCO[C@@H](CN(C)CC2CCCCC2)[C@H](C)CN([C@H](C)CO)C(=O)c2cc(NC(=O)Nc3ccc(F)cc3)ccc2O1	-1	-1	-38	50	75*[16.7 µM]	1
O=C(Cn1c(=O)sc2ccccc21)Nc1ccc(O)cc1	-5	0	-6	0	-4	nt
CCN1C=C(C(C)=O)C(=O)CC1	3	43*	4	-1	-18	nt
N#C/C(=C\c1cccc(Oc2ccccc2)c1)C(=O)N1CCOCC1	-3	0	-25*	2	8	1
COc1cc(OC)c(NC2c3ccccc3C(=O)N2c2cc(C)ccn2)cc1Cl (stereo not given)	1	3.4*	-4	-1	-31	-10
CCOCCCNC(=O)c1oc2ccc(S(=O)(=O)N3CCOCC3)cc2c1C	0	0	1	-17	4	nt
Cc1ccccc1Cn1c(C)c(C(=O)NCCC#N)sc1=O	nt	0	11	0	-47	nt
CCOC1=C2[C@H](c3ccccc3)N(S(=O)(=O)c3ccc(C)cc3)[C@H](C(C)C)[C@H]2C(C#N)(C#N)C(C#N)(C#N)C1	nt	0	4	nt	107*	nt
COc1ccc(CCNc2c(C)c(C)nc3ncnn23)cc1	4	0	-3	-3	nt	-1
CCN(CC)S(=O)(=O)c1ccc(/C=C/C(=O)Nc2cccc(F)c2)cc1	-1	0	-17*	0	nt	nt
CCC/C(O)=C1\C(=O)CCCC1=NCCc1c(C)[nH]c2ccc(OC)cc12	9	43*	-17	1	-5	-6
Cc1cc(C(=O)CN2C(=O)C(=O)N(C3CCCC3)C2=O)c(C)n1CCc1ccc(F)cc1	0	0	2	1	nt	13

Screening data from PubChem BioAssay.
